Data reported in publication PMC11528686 (Insect biochemistry and molecular biology, 2022).

Experiments:
[1] = test system: proPO activation in cell-free hemolymph from naïve larvae; assay: Elicitor-independent proPO activation in plasma from naïve larvae; type: biochemical, Manduca sexta; details: at 40 ng/μl protein, 60 min, room temperature, no bacterial elicitor
Procedure, shortened: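 Naïve larval plasma (day 2, 5th instar; hemocytes removed by 5000 × g, 5 min; stored −80 °C, used within a month) was diluted ten-fold in 20 mM Tris-HCl pH 8.0, 1 mM CaCl2, 0.001% Tween-20. Plasma (5 μl) was mixed with 0–1000 ng protein (final 25 μl) and incubated 60 min. BSA served as negative control. PO was read with dopamine at A470 in kinetic mode; mean ± SD, n = 3.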

[2] = biological target: T1, PGRP1 (Manduca sexta, UniProt Q86RS6); assay: SPR on a Biacore T200; type: binding; details: read-out: Kd (μM), values without parentheses
T1 sequence (Q86RS6 20-191): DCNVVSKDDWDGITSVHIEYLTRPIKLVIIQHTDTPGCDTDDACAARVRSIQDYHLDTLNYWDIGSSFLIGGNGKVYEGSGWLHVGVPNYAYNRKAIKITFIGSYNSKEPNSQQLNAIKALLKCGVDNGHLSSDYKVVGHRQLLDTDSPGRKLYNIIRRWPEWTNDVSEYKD
Procedure, shortened: (§1)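 Association and dissociation were run on a Biacore T200 with amine-coupled protein. DAP- or Lys-muramyl pentapeptide, stored at −20 °C, was flowed in HBS-EP (10 mM HEPES, 150 mM NaCl, 3 mM EDTA, 0.005% polysorbate 20) at 30 μl/min and 25 °C. Multi-concentration curves were globally fitted to 1:1 and two-state models, and Kd came from the fit with lower χ2.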

[3] = biological target: PGRP5; assay: SPR on a Biacore T200; type: binding; details: read-out: Kd (μM), values without parentheses
Procedure, shortened: as §1

[4] = biological target: PGRP12e; assay: SPR on a Biacore T200; type: binding; details: read-out: Kd (μM), values without parentheses
Procedure, shortened: as §1

[5] = biological target: PGRP3s; assay: SPR on a Biacore T200; type: binding; details: read-out: Kd (μM), values without parentheses
Procedure, shortened: as §1

[6] = biological target: PGRP4; assay: SPR on a Biacore T200; type: binding; details: read-out: Kd (μM), values without parentheses
Procedure, shortened: as §1

[7] = biological target: T2, PGRP2 (Manduca sexta, UniProt D1KRK9); assay: SPR on a Biacore T100; type: binding; details: read-out: Kd (μM), values in parentheses
T2 sequence (D1KRK9 19-196): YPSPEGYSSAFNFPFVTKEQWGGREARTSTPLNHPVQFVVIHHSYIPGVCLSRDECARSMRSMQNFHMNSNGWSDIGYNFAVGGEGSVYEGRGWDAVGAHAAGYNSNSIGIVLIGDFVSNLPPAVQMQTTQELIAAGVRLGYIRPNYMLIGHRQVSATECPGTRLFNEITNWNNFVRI
Procedure, shortened: (§2)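 On a Biacore T100, protein was amine-coupled and DAP- or Lys-muramyl pentapeptide, freshly prepared, was flowed in HBS-EP (10 mM HEPES, 150 mM NaCl, 3 mM EDTA, 0.005% polysorbate 20) at 30 μl/min and 25 °C. Curves at several analyte concentrations were globally fitted to 1:1 and two-state models, and the fit with lower χ2 gave Kd.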

[8] = biological target: PGRP13f; assay: SPR on a Biacore T200; type: binding; details: read-out: Kd (μM), values without parentheses
Procedure, shortened: as §1

[9] = biological target: T1, PGRP1; assay: SPR on a Biacore T100; type: binding; details: read-out: Kd (μM), values in parentheses; cited from earlier work
[10] = biological target: PGRP3s; assay: SPR on a Biacore T100; type: binding; details: read-out: Kd (μM), values in parentheses
Procedure, shortened: as §2

[11] = biological target: PGRP3f; assay: SPR on a Biacore T200; type: binding; details: read-out: Kd (μM), values without parentheses
Procedure, shortened: as §1

Row | Substance | PO activity [1] [U] | Kd [2] [µM] | Kd [3] [µM] | Kd [4] [µM] | Kd [5] [µM] | Kd [6] [µM] | Kd [7] [µM] | Kd [8] [µM] | Kd [9] [µM] | Kd [10] [µM] | Kd [11] [µM]
1 | bovine serum albumin [BSA] | 0.1 |  |  |  |  |  |  |  |  |  | 
2 | DAP-muramyl pentapeptide (meso-diaminopimelic acid-type peptidoglycan monomer) [DAP-MPP] |  | 2.01 | 2.01 | 2.64 | 1.75 | 4.06 | 0.49 | 1.8 | 0.57 | 0.42 | 4.7
3 | Lys-muramyl pentapeptide (Lys-type peptidoglycan monomer) [Lys-MPP] |  | 38 | 37.8 |  | 23.8 | 79.8 | > 100 | 8.77 | 45.6 | 64 | 29.2
